# Experimental data published in ChEMBL document CHEMBL4350963, “Discovery and Lead-Optimization of 4,5-Dihydropyrazoles as Mono-Kinase Selective, Orally Bioavailable and Efficacious Inhibitors of Receptor Interacting Protein 1 (RIP1) Kinase” (J Med Chem, 2019).
# Legend:
# [1] = Chromatographic hydrophobicity index, log D of the compound at pH 7.4 by reverse-phase HPLC analysis; assay type: physicochemical; settings: buffer
# How it was run: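 Log D at pH 7.4 was calculated from the retention time on a fast-gradient reverse-phase HPLC run.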
# [2] = Drug metabolism in rat blood assessed as hydroxylation; assay type: ADME, tissue-based
# [3] = Drug metabolism in rat urine assessed as hydroxylation; assay type: ADME
# [4] = Drug exposure in rat at 2 mg/kg, po; assay type: ADME, organism-based; settings: in vivo, BLD = below limit of detection
# How it was run: (§1)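 Rat pharmacokinetics: the iv arm was dosed at 1 mg/kg in 5% DMSO/20% Cavitron aqueous solution. The oral arm was dosed at 2 mg/kg in 5% DMSO/6% Cavitron aqueous solution. Bioavailability was calculated non-crossover, from average exposures in separate oral and iv studies.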
# [5] = Lipophilicity, log P of the compound; assay type: physicochemical; settings: octanol/water
# [6] = Drug metabolism in rat bile assessed as hydroxylation; assay type: ADME, tissue-based
# [7] = AUC (0 to infinity) in rat at 1 mg/kg, iv; assay type: ADME, organism-based; design: dose 1 mg/kg, time infinity, route intravenous; settings: in vivo; how it was run: as §1
# [8] = Volume of distribution at steady state in rat at 1 mg/kg, iv; assay type: ADME, organism-based; settings: in vivo, read-out: Vdss
# [9] = Solubility of the compound in fasted state simulated intestinal fluid measured after 4 hrs; assay type: physicochemical
# [10] = Cmax in minipig at 2 mg/kg, po; assay type: ADME, organism-based, Sus scrofa; design: dose 2 mg/kg, route oral; settings: pig, in vivo
# [11] = Cmax in rat at 2 mg/kg, po; assay type: ADME, organism-based; design: dose 2 mg/kg, route oral; settings: in vivo; how it was run: as §1
# [12] = Volume of distribution at steady state in monkey at 1 mg/kg, iv; assay type: ADME, organism-based, Macaca mulatta; settings: rhesus monkey, in vivo, read-out: Vdss
# [13] = Tmax in monkey at 2 mg/kg, po; assay type: ADME, organism-based, Macaca mulatta; settings: rhesus monkey, in vivo
# [14] = Oral bioavailability in rat at 2 mg/kg; assay type: ADME, organism-based; settings: in vivo
# [15] = AUC (0 to infinity) in mouse at 2 mg/kg, iv; assay type: ADME, organism-based; design: dose 2 mg/kg, time infinity, route intravenous; settings: in vivo
# [16] = Tmax in mouse at 30 mg/kg, po; assay type: ADME, organism-based; settings: in vivo
# [17] = Volume of distribution at steady state in mouse at 2 mg/kg, iv; assay type: ADME, organism-based; settings: in vivo, read-out: Vdss
# [18] = Tmax in rat at 2 mg/kg, po; assay type: ADME, organism-based; settings: in vivo
# [19] = Oral bioavailability in minipig at 2 mg/kg; assay type: ADME, organism-based, Sus scrofa; settings: pig, in vivo
# [20] = Cmax in monkey at 2 mg/kg, po; assay type: ADME, organism-based, Macaca mulatta; design: dose 2 mg/kg, route oral; settings: rhesus monkey, in vivo
# [21] = Cmax in mouse at 30 mg/kg, po; assay type: ADME, organism-based; design: dose 30 mg/kg, route oral; settings: in vivo
# How it was run: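 Mouse pharmacokinetics: the iv arm received 2 mg/kg in 5% DMSO/20% Cavitron aqueous solution. The oral arm received 30 mg/kg as a suspension in 1% aqueous methylcellulose.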
# [22] = Volume of distribution at steady state in minipig at 1 mg/kg, iv; assay type: ADME, organism-based, Sus scrofa; settings: pig, in vivo, read-out: Vdss
# [23] = Oral bioavailability in monkey at 2 mg/kg; assay type: ADME, organism-based, Macaca mulatta; settings: rhesus monkey, in vivo
# [24] = Tmax in minipig at 2 mg/kg, po; assay type: ADME, organism-based, Sus scrofa; settings: pig, in vivo
# [25] = AUC (0 to infinity) in monkey at 1 mg/kg, iv; assay type: ADME, organism-based, Macaca mulatta; design: dose 1 mg/kg, time infinity, route intravenous; settings: rhesus monkey, in vivo
# [26] = AUC (0 to infinity) in minipig at 1 mg/kg, iv; assay type: ADME, organism-based, Sus scrofa; design: dose 1 mg/kg, route intravenous, time infinity; settings: pig, in vivo
SMILES,chromatographic logD [1],other results
CC(C)C(=O)N1N=CCC1c1ccccc1 (stereo not given),4.4,–
O=C(c1ccccn1)N1N=CCC1c1ccccc1 (stereo not given),2.4,–
CC(C)(C)C(=O)N1N=CC[C@H]1c1ccccc1,5.8,Drug metabolism [2]: Metabolite_Detected; Drug metabolism [3]: Metabolite_Detected; Drug uptake [4]: Bld; logP [5]: 5.9; Drug metabolism [6]: Metabolite_Detected
O=C(c1cn[nH]c1)N1CCC(C(=O)N2N=CCC2c2ccccc2)CC1 (stereo not given),2.1,AUC(0-inf) [7]: 0.36 µg·h/mL; Vd [8]: 1.6 L/kg
CCC(=O)N1CCC(C(=O)N2N=CCC2c2ccccc2)CC1 (stereo not given),3.2,–
CN1CCC(C(=O)N2N=CCC2c2ccccc2)CC1 (stereo not given),1.1,–
CC(C)(C)C(=O)N1N=CCC1c1ccc(C(C)(C)C)cc1 (stereo not given),8,–
CC(C)(C)C(=O)N1N=CCC1c1cccc(F)c1 (stereo not given),5.9,–
CC(C)(C)C(=O)N1CCC1c1ccccc1 (stereo not given),5,–
N#Cc1nccc(N2CCC(C(=O)N3N=CC[C@H]3c3cc(F)cc(F)c3)CC2)n1,5.1,–
CC(C)(C)C(=O)N1N=CCC1c1ccccn1 (stereo not given),3.5,–
CC1=NN(C(=O)C(C)(C)C)[C@H](c2ccccc2)C1,6.4,–
Cc1nnc(N2CCC(C(=O)N3N=CC[C@H]3c3cc(F)cc(F)c3)CC2)o1,3.6,AUC(0-inf) [7]: 1.3 µg·h/mL; solubility at 4 h [9]: 0.25 mg/mL; Cmax [10]: 0.576 µg/mL; Cmax [11]: 1.1 µg/mL; Vd [12]: 1.1 L/kg; Vd [8]: 1.3 L/kg; Tmax [13]: 120 min; bioavailability [14]: 130%; AUC(0-inf) [15]: 1.1 µg·h/mL; Tmax [16]: 30 min; Vd [17]: 1.8 L/kg; Tmax [18]: 25 min; bioavailability [19]: 65%; Cmax [20]: 0.48 µg/mL; Cmax [21]: 5.41 µg/mL; Vd [22]: 1.3 L/kg; bioavailability [23]: 40%; Tmax [24]: 80 min; AUC(0-inf) [25]: 3.1 µg·h/mL; AUC(0-inf) [26]: 1.3 µg·h/mL
O=C(c1cccnc1)N1CCC(C(=O)N2N=CCC2c2ccccc2)CC1 (stereo not given),2.6,–
O=C(c1cnco1)N1CCC(C(=O)N2N=CC[C@H]2c2ccccc2)CC1,2.7,AUC(0-inf) [7]: 0.4 µg·h/mL; Vd [8]: 2.1 L/kg
O=C(c1cscn1)N1CCC(C(=O)N2N=CC[C@H]2c2ccccc2)CC1,3,–
O=C(c1cccnc1)N1N=CCC1c1ccccc1 (stereo not given),2.7,–

SMILES,chromatographic logD [1],other results
CN1CCN(C(=O)C(C)(C)C)C(c2ccccc2)C1 (stereo not given),4.9,–
CC(C)(C)C(=O)N1N=CCC1c1cccc(Cl)c1 (stereo not given),6.6,–
O=C(C1CCN(c2cccnn2)CC1)N1N=CC[C@H]1c1ccccc1,3.4,–
N#Cc1ccc(N2CCC(C(=O)N3N=CC[C@H]3c3cc(F)cc(F)c3)CC2)nn1,4.8,–
O=C(c1ccccc1)N1N=CCC1c1ccccc1 (stereo not given),4.6,–
O=C(C1CCN(c2ccccc2)CC1)N1N=CCC1c1ccccc1 (stereo not given),6.3,–
O=C(c1ccccn1)N1CCC(C(=O)N2N=CCC2c2ccccc2)CC1 (stereo not given),3.1,–
CC(C)(C)C(=O)N1N=CCC1c1ccc(Cl)cc1 (stereo not given),6.6,–
CC(C)(C)C(=O)N1CCCCC1c1ccccc1 (stereo not given),6.7,–
O=C(c1cc[nH]n1)N1CCC(C(=O)N2N=CCC2c2ccccc2)CC1 (stereo not given),2.4,–
O=C(c1cocn1)N1CCC(C(=O)N2N=CCC2c2ccccc2)CC1 (stereo not given),2.9,AUC(0-inf) [7]: 0.29 µg·h/mL; Vd [8]: 0.98 L/kg
O=C(c1ccccc1)N1CCC(C(=O)N2N=CCC2c2ccccc2)CC1 (stereo not given),4.4,–
CC(C)(C)C(=O)N1N=CCC1C1CCCCC1 (stereo not given),7.3,–
CC(C)(C)C(=O)N1N=CCC1c1cc(F)cc(F)c1 (stereo not given),6.3,–
O=C(C1CCN(c2ccccc2)CC1)N1N=CC[C@H]1c1ccccc1,6.3,–
CC(C)(C)C(=O)N1N=CCC1c1ccccc1 (racemic),5.8,–
CC(=O)N1CCC(C(=O)N2N=CCC2c2ccccc2)CC1 (racemic),2.5,–
